Results: ChEMBL document CHEMBL2390955, “Synthesis of novel strobilurin-pyrimidine derivatives and their antiproliferative activity against human cancer cell lines” (Bioorg Med Chem Lett, 2013)

Assays:
[1] = tested on: HL-60; test: Cytotoxicity against human HL60 cells assessed as growth inhibition by MTT assay; format: functional, cell-based
Method in brief: (§1)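 Growth inhibition of EC9706, HL60, MCF-7 or SMMC7721 human cancer cells measured by MTT assay, with the IC50 reported as the potency value.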

[2] = tested on: A549; test: Cytotoxicity against human A549 cells assessed as growth inhibition by SRB assay; format: functional, cell-based
Method in brief: (§2)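 A549 growth inhibition measured by sulforhodamine B (SRB) staining, with the IC50 reported as the potency value.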

[3] = tested on: SMMC-7721; test: Cytotoxicity against human SMMC7721 cells assessed as growth inhibition by MTT assay; format: functional, cell-based; method in brief: as §1
[4] = tested on: MCF7; test: Cytotoxicity against human MCF7 cells assessed as growth inhibition by MTT assay; format: functional, cell-based; method in brief: as §1
[5] = Cytotoxicity against human EC9706 cells assessed as growth inhibition by MTT assay; format: functional, cell-based; method in brief: as §1
[6] = tested on: HL-60; test: Ratio of doxorubicin IC50 to compound IC50 for human HL60 cells; format: functional
[7] = tested on: A549; test: Cytotoxicity against human A549 cells assessed as growth inhibition; format: functional, cell-based; method in brief: as §2
[8] = tested on: HL-60; test: Cytotoxicity against human HL60 cells assessed as growth inhibition; format: functional, cell-based; method in brief: as §1

Compound	IC50 [1] [µM]	IC50 [2] [µM]	further results
CO/C=C(/C(=O)OC)c1ccccc1COc1cc(C(F)(F)F)nc(Nc2ccc(Cl)cc2)n1	19	1.3	–
CO/C=C(/C(=O)OC)c1ccccc1COc1cc(C(F)(F)F)nc(Nc2ccc(Cl)cc2F)n1	2.7	1.3	–
CO/C=C(/C(=O)OC)c1ccccc1COc1cc(C(F)(F)F)nc(Nc2ccc(F)cc2F)n1	4.8	1	–
CO/C=C(/C(=O)OC)c1ccccc1COc1cc(C(F)(F)F)nc(Nc2c(F)cccc2F)n1	12.1	41.4	–
CO/C=C(/C(=O)OC)c1ccccc1COc1cc(C(F)(F)F)nc(Nc2ccc(F)c(F)c2F)n1	13.6	1	–
CNc1nc(OCc2ccccc2/C(=C\OC)C(=O)OC)cc(C(F)(F)F)n1	76.7	93.7	–
CCNc1nc(OCc2ccccc2/C(=C\OC)C(=O)OC)cc(C(F)(F)F)n1	0.3	3.2	–
CO/C=C(/C(=O)OC)c1ccccc1COc1cc(C(F)(F)F)nc(N(C)C)n1	11.1	6	–
CCN(CC)c1nc(OCc2ccccc2/C(=C\OC)C(=O)OC)cc(C(F)(F)F)n1	15	17.9	–
CO/C=C(/C(=O)OC)c1ccccc1COc1cc(C(F)(F)F)nc(NC(C)C)n1	3.4	9.8	–
CO/C=C(/C(=O)OC)c1ccccc1COc1cc(C(F)(F)F)nc(NC2CC2)n1	6.5	10	–
CO/C=C(/C(=O)OC)c1ccccc1COc1cc(C(F)(F)F)nc(N2CCCCC2)n1	51.6	4.9	–
CO/C=C(/C(=O)OC)c1ccccc1COc1nc(Nc2ccccc2)nc(C(F)(F)F)c1C	0.7	7.4	–
CO/C=C(/C(=O)OC)c1ccccc1COc1nc(Nc2ccc(Cl)cc2)nc(C(F)(F)F)c1C	0.7	5.5	–
CO/C=C(/C(=O)OC)c1ccccc1COc1nc(Nc2ccc(Cl)cc2Cl)nc(C(F)(F)F)c1C	2.9	0.4	IC50 [3]: 4.6 µM; IC50 [4]: 14.2 µM; IC50 [5]: 0.44 µM
CO/C=C(/C(=O)OC)c1ccccc1COc1nc(Nc2ccc(F)cc2F)nc(C(F)(F)F)c1C	0.0034	3.1	Ratio IC50 [6]: 24
CO/C=C(/C(=O)OC)c1ccccc1COc1nc(Nc2ccc(F)c(F)c2F)nc(C(F)(F)F)c1C	0.8	5	–
CO/C=C(/C(=O)OC)c1ccccc1COc1cc(C(F)(F)F)nc(OC(C)C)n1	6.9	9.8	–
CO/C=C(/C(=O)OC)c1ccccc1COc1cc(C(F)(F)F)nc(Nc2ccccc2)n1	3.3	3	IC50 [7]: 3 µM; IC50 [8]: 3.3 µM
COc1cccc2c1C(=O)c1c(O)c3c(c(O)c1C2=O)C[C@@](O)(C(=O)CO)C[C@@H]3O[C@H]1C[C@H](N)[C@H](O)[C@H](C)O1 [DOXORUBICIN]	0.082	0.5	–
CO/C=C(/C(=O)OC)c1ccccc1COc1cc(C(F)(F)F)nc(Nc2ccc(Cl)cc2Cl)n1 [SYP-11277]	> 100	> 100	–
